In the EternaBench riboswitch data:

Test system: MS2 coat protein
Experiment: apparent Kd, MS2 coat protein; higher = weaker binding; RNA-MaP array; FMN 200 µM where present
How it was run: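 Designs on Illumina sequencing-chip clusters, transcribed by stalled E. coli RNA polymerase, were exposed to SNAP-549-labelled MS2 coat protein in doubling steps from 0.7 or 1.5 nM up to 3 µM, without and then with constant ligand. The buffer held 100 mM Tris-HCl pH 7.5, 80 mM KCl, 4 mM MgCl2, BSA, DTT, yeast tRNA and Tween-20. Apparent Kd values are medians of filtered per-cluster binding-curve fits to green signal normalised to red-channel RNA signal and control-cluster median Fmax.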

[1] = designed as: OFF switch for flavin mononucleotide, no ligand
[2] = ligand present: flavin mononucleotide, designed as: OFF switch for flavin mononucleotide
[3] = designed as: ON switch for flavin mononucleotide, no ligand
[4] = ligand present: flavin mononucleotide, designed as: ON switch for flavin mononucleotide

Sequence | apparent Kd [1] [nM] | apparent Kd [2] [nM] | apparent Kd [3] [nM] | apparent Kd [4] [nM]
UAUUAGUAAGGAUAUGAGACGUAGGACGCAAGUCCUACGUCUCAGAAGGUACAUGAGGAUCACCCAUGUUUAUU | 18.1 | 24.4 | – | –
GGUCGACAUGAGGAUCACCCAUGUCAGGAUAUCGUCACUGGAGCUGCGGCUCCAGUGACGAGAAGGGAUAUGAU | 41.3 | 37.4 | – | –
CUUUUGUGAGGAUAUCAGUAGUAGAACAAUAGUACUACUACUGAGAAGGCACAUGAGGAUCACCCAUGUUCCUU | 16 | 35.6 | – | –
UUCACGUUAGUAGGAUAUCCGACAUGAGGAUCACCCAUGUCAACAUGGCUCUAGGGAAGUUGUUAGGAGAAGGGCUUUUAAAUA | – | – | 11.9 | 10.3
AAACUGCCACAUGAGGAUCACCCAUGUAAAUAAAGUAUUUGGAGAAGGGCGAUAGCAAAGCUAUCGCAGGAUAUUCUCAGGCAG | – | – | 20.3 | 15.3
UUACUAUUGGAGAAGGGUCGAUCAUAUAGAAUGACAGGAUAUCCAACAUGAGGAUCACCCAUGUGUCACCCAUAUGAGGAUCAC | 34.3 | 52.4 | – | –
UUUUAACAUGAGGAUCACCCAUGUGAGGAUAUCGAAAUUUAUAUUAAUAUUUAUUUAACGAGAAGGCACAUUUU | 96.4 | 88.4 | – | –
GUAGCAUACUGAGGAUAUUCAUACCGGAAACGGACAUGAGGAUCACCCAUGUUAUAUAAAUAUUUGGAGAAGGCAGAAUGCUAC | – | – | 19.4 | 13.2
ACUUCUAAGCAGAAGGCAGUCAUAGCAUUCGUCAUGUAGACAUGAGGAUCACCCAUGUAUAGUGCUGAGGAUAUGCUUGGAUAG | 11.8 | 10.7 | – | –
GCACUUUUAUUUGAACCGAUACGAACAUGAGGAUCACCCAUGUAGGAUAUGCUAAAAGUUGUGAUGCAGAAGGACAUUAAGUGC | 7.73 | 9.21 | – | –
CUUUUGUGAGGAUAUCAGUAGUAAAUAAAUUAAAUUACUACUGAGAAGGCACAUGAGGAUCACCCAUGUUCCUC | 38.3 | 249 | – | –
ACGUGACGUUAGGAUAUUAACUACCUGCCAUCUUAAGAAGGAACGACAUGAGGAUCACCCAUGUGAAUCCGCGA | 26.7 | 27 | – | –
UGGUACUAGGGAGGAUAUGGGAAGAUACAUGAGGAUCACCCAUGUUUAAGAAUGCCGAGAGGCUACUAGAAGGCCCUAGUACCU | – | – | 268 | 9.69
AUUGACUGAGGAUAUUGUACUGCUGACAUGAGGAUCACCCAUGUAUGCUAACUCGGCCGUCGAGAAGGCAGUAAUG | 39 | 27.3 | – | –
GUAUCGUAUGUGAGGAUAUAUUUGUCCUUGGAUCUGUAGAAGGCACAUGAGGAUCACCCAUGUCCAAGUGGUCC | 27.6 | 27.7 | – | –
CAGUACUGAGGAUAUACAUGAGGAUCACCCAUGUAAAAAACCUACGAAAGUAGGACAUGUAGAAGGCAGUACUG | 24.2 | 76.7 | – | –
GUACCUUAUGAGAAGGCGAUCAUGAAACAUGAUCGAGGAUAUCAUGUAAACAUGAGGAUCACCCAUGUAUGGGUAUUAUGGUAG | – | – | 40.8 | 11.3
UUUUAACAUGAGGAUCACCCAUGUGAGGAUAUCGAAAUUUAUAUUUAUAUUUAUUAAUCGAGAAGGCACAUUUU | 132 | 162 | – | –
CUCCGACAUGUAGGAUAUGCGUGGCGAAGCUAUGCAGAAGGACAUGAGGAUCACCCAUGUCUUUCCGUCUGCGUACAGACGGAG | 17.4 | 57.3 | – | –
GUACGUGGACAGAAGGCGACAUGAGGAUCACCCAUGUUGGCUCGGGUAUGACCAAUCCGCAUGAUCGAGGAUAUGUCUGCGGGC | 199 | 14.8 | – | –
AUCAGCUCGUCAGGAUAUACGUCACUGCGUCCGCAGUGUGGUAAGAUCACAUGAGGAUCACCCAUGUAGAAGGGACGAGCUGAU | 13.8 | 264 | – | –
GUAAAGUGAGGAUAUGCUGGAGGUGUAUUCUACGUGUCGAAACAUGAGGAUCACCCAUGUAGAAGGCACGGGCG | 10.2 | 13.1 | – | –
GCAGACGUAGUGAGGAUAUGCUCUACCUCGGUAGAGCAGAAGGCACAUGAGGAUCACCCAUGUGGCUCCUCUGC | 16.2 | 25.1 | – | –
GGAGCACACAUUAACAUGAGGAUCACCCAUGUCACAAGACAUGAGGAUAUGGAUCCGAAAAGGAUCCAGAAGGCAUGGUGCUCC | – | – | 657 | 28
AAAAGACAUGAGGAUCACCCAUGUUAAGACGUGGGAGGAUAUGCAUGGCAAACAUGCUGUGCAGAAGGCCCGUGUC | – | – | 58.4 | 23.1
GAUCACUGAGGAUAUACACAGAUACAAAGUAUCUGAGCGUGACAUGAGGAUCACCCAUGUAGAAGGCAGAGGUC | 190 | 769 | – | –
GCGCACUAAGUGAGGAUAUCGAUUUUUUUUAGGAUCGAGAAGGCACAUGAGGAUCACCCAUGUUUGACGUGCGC | 15.5 | 15.2 | – | –
CAGUUGGGCUCAGGAUAUCGGGUUUAACAUGAGGAUCACCCAUGUCGUCCGCGAAAGCGGAAUCACGAGAAGGGAGACCAGCGA | – | – | 9.12 | 6.42

Sequence | apparent Kd [1] [nM] | apparent Kd [2] [nM] | apparent Kd [3] [nM] | apparent Kd [4] [nM]
UUUUACGUUUCGUAGCAGUGUCAUCGAGAAGGCCCUGACAUGAGGAUCACCCAUGUUGUUACAUGGGAGGAUAUCGAUGAUUUU | – | – | 16.4 | 5.21
CCGAAUAUGCAGGAUAUCGUAUAGGAAACUAUACGAGAAGGGUAAACAUGAGGAUCACCCAUGUUCCUUAACGG | 20.8 | 19.2 | – | –
GGUACUCAAAGAGUACCAAUACGAACAUGAGGAUCACCCAUGUAGGAUAUGCUACUCAAAGAGUAGCAGAAGGACAUGCGCCUA | 18.2 | 106 | – | –
AGAAACAGAGGAUAUCGCGGACAGCACAUGAGGAUCACCCAUGUGAUGCUCCGCGGGCCGCGAGAAGGCUGAAAUG | 15.1 | 36.8 | – | –
UCCUAACCGUAGAAGGGUGACAUGAGGAUCACCCAUGUGCAGCAGCCGUGAACGGCCAUGCUGCCACAGGAUAUACGGAGGAGU | – | – | 26.1 | 55
GGGUACAUCUGAGGAUAUCAUGUAAAUACAUGAGGAUCACCCAUGUCGAUGGAGACAUCGGAGAUUGAGAAGGCCGAUGUACCG | – | – | 263 | 14
UAUUUACAUGAGGAUCACCCAUGUUAGGAUAUGUUUCUAUCGUCGAAAGAUGAUAUUUGCAGAAGGGACAUUAU | 20.5 | 23.3 | – | –
UCGAAAAUGCAAGGAUAUCAAUUAUAGCAAAAUAAGACAUGAGGAUCACCCAUGUAAAUAUGGAGUGAGAAGGUGCAAUAAUUU | – | – | 413 | 123
GCCAACUAAUGAGGAUAUGGCACCUUAUUGGUGCCAGAAGGCAUGUCAAUUGACAUGAGGAUCACCCAUGUAUUAUAGUUGGCG | – | – | 878 | 109
UGGAUGGUAUGAGGAUAUGCGCGCGAAACGCGCGCAGAAGGCAUGUCAAUAGACAUGAGGAUCACCCAUGUACUAUCCAUCCAC | – | – | 121 | 9.41
GAUUACAAGUAAGGAUAUGUAUAUGAAACAUAUACAGAAGGUACAUGAGGAUCACCCAUGUUCUUGCAACGCGAAUAUGUAAUC | 17.2 | 21.6 | – | –
GCUAGUAUUGCAGGAUAUUGAGAAUAAUUAUGGCAAGAAGGGCAUAACAUGAGGAUCACCCAUGUAUUCCUUAGUGAUACUAGC | 9.07 | 8.33 | – | –
AUAUAACAUGAGGAUCACCCAUGUCUCUAAAGUCGAGGAUAUGGGCAGGUUAUAUCCGAACCAGAAGGCGGGUUAU | – | – | 315 | 717
GGAUGACAAAGUCAUCCUUAACGAACAUGAGGAUCACCCAUGUAGGAUAUGGUACUCAAAGAGUACCAGAAGGACAUGUGCCUU | 34.3 | 203 | – | –
AAAUGCAAUCAAGGAUAUGUAUUAAAGAUAUGAAAACAUGAGGAUCACCCAUGUAUAUGGUGGGAACAGAAGGUGAAUAAGUAA | 223 | 200 | – | –
CCGGAUAUGCAGGAUAUCGUAUCGGAUACGAUACGAGAAGGGUAUACAUGAGGAUCACCCAUGUGUCCUACCGG | 22.8 | 31.5 | – | –
AAGAAGUGAGGAUAUGCUGCUCGUCACGAAAGUGAUGAGUAGCAGAAGGCACAUGAGGAUCACCCAUGUAAAGA | 36.9 | 55.4 | – | –
GAGCGAAAGCUCAAUGUCGAUAGCAGAAGGACAUGCAAUAACAUGAAAACAUGAGGAUCACCCAUGUAGGAUAUGCUAUCGACU | 6.65 | 44.5 | – | –
GUGCAUUCGUAGAAGGGUGACAUGAGGAUCACCCAUGUGCGCUGGGCUCGGGAUGCAUCAGCGCCACAGGAUAUACGAAGCACC | – | – | 117 | 106
UUGGACGUCGUAGGAUAUGUAGGAUAUUCCUACAUGAGGAUCACCCAUGUUGACAUGGAAGAAGGACAAAAGGACGAUGUCCAU | – | – | 377 | 9.05
CGUGACUACAUAGGAUAUUGAUACAUGAGGAUCACCCAUGUCACCCAUUUAUAUAUUAGUGUUGACAAGAAGGAUGUGGUCACG | – | – | 16.2 | 7.25
CUUAUGUGAGGAUAUGUACAGAAAAAACUGGGUGUAACUGUACAGAAGGCACAUGAGGAUCACCCAUGUGCAUU | 59.9 | 57.1 | – | –
UGAUAGGACAGAGGAUAUACGUAUAUUCUCCUAAACAUGAGGAUCACCCAUGUAGAAGGCUGUCCUAUCUAAGUCGGAAACGAC | 5.4 | 23.4 | – | –
AUAGUGCCCGAGAAGGACGUACCACAUGUUGAUCACCGAUAUAAGGAACGUAGGAUAUUGGACAUGAGGAUCACCCAUGUGGAU | – | – | 87.5 | 162
GCGGUCAACGUAGGAUAUCUUCAGCCGCAGCGCAUUGCUGUACAUGAGGAUCACCCAUGUCCUGGAGAGAAGGACGGACUGCAA | – | – | 145 | 23.2
UUGGUAUUCGUAGGAUAUCUGUCGCCACCGUGUGGAGAAGGACGAACAUGAGGAUCACCCAUGUAUCAUGGUGUGGGCGUUGUC | 100 | 106 | – | –
GCGUUCUUGUAGAAGGUACAUACAAUAUCUUAUAAACACAUGACACAUGAGGAUCACCCAUGUUGUAAGGAUAUACAUGAACGC | – | – | 6.29 | 7.73
